{"source": "ChEMBL document CHEMBL5154683", "about": "“A 5-FU Precursor Designed to Evade Anabolic and Catabolic Drug Pathways and Activated by Pd Chemistry In Vitro and In Vivo” (J Med Chem, 2022)", "key": {"[1]": {"assay": "Prodrug conversion in rat liver S9 fraction assessed as DH5FU metabolite formation at 1.6 mM incubated for 1 hr in presence of NADPH by 19F-NMR based analysis", "assay_type": "ADME, subcellular", "details": "s9, 1 h, 1600 µM; call rule not given here", "in_short": "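Compound added as 150 mM stock in DMSO-d₆, preincubated 5 min at 37 °C with enzyme mixture, then NADPH added (1 mM) and incubated 1 h at 37 °C, 600 rpm; controls without NADPH and without enzymes. Stopped with EtOAc, dried under N₂, redissolved in DMSO-d₆, DH5FU detected by ¹⁹F NMR vs authentic sample.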"}, "[2]": {"assay": "Prodrug conversion in PBS buffer assessed as 5-Fluorouracil formation by measuring retention time at 100 uM in presence of Pd-resin measured upto 1 hr by UPLC analysis", "assay_type": "ADME", "in_short": "(§1)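 Prodrug (100 μM in PBS, pH 7.4) shaken at 1200 rpm, 37 °C with 1 mg/mL Pd resins (30 μm). Sampled at 10, 20, 40 min, 1, 3, 6, 24 and 48 h; analyzed by reverse-phase UPLC (C18, 60 °C, UV 254 nm), products identified by retention time against authentic standards.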"}, "HCT-116": {"system": "HCT-116", "assay": "Antiproliferative activity against human HCT-116 cells assessed as reduction in cell viability measured after 5 days by PrestoBlue reagent based assay", "assay_type": "functional", "details": "HCT-116, 120 h", "in_short": "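Cells in 10% FBS, 2 mM L-glutamine media at 37 °C, 5% CO₂ (HCT116 in McCoy's 5A, BxPC-3 in RPMI). Seeded at 3000 (HCT116) or 2500 (BxPC-3) cells/well and grown 48 h. Medium then replaced with drug-containing medium, 0.1% DMSO, for 5 d. PrestoBlue 10% v/v added for 1 h, fluorescence read ex 540/em 590 nm. Normalised to DMSO-only wells; sigmoidal variable-slope fit; n = 3.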"}, "[3]": {"assay": "Apparent permeability across apical to basolateral side in human Caco-2 cells assessed as drug recovery at 10 uM measured after 120 mins by LC-MS/MS analysis", "assay_type": "ADME, cell-based", "details": "read-out: Drug recovery", "in_short": "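Caco-2 cells (P40-60) seeded at 1 × 10⁵ cells/cm² on Transwells, used on day 20; rinsed and equilibrated 40 min in HBSS pH 7.4. Compound at 10 μM in HBSS, 1% v/v DMSO, added apically (A–B) or basolaterally (B–A); 120 min at 37 °C, 5% CO₂. Lucifer yellow monitored monolayer integrity; LC-MS/MS with eight-point calibration; recovery from C₀ and both compartments.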"}, "[4]": {"assay": "Plasma protein binding in rat at 5 uM", "assay_type": "ADME, cell-free", "details": "read-out: PPB (converted)", "in_short": "(§2)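 Binding of compound at 5 μM measured in rat and human plasma, with compound recovery determined; n = 3.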"}, "[5]": {"assay": "Plasma protein binding in human assessed as compound recovery at 5 uM", "assay_type": "ADME, cell-free", "details": "read-out: Drug recovery", "in_short": "as §2"}, "[6]": {"assay": "Plasma protein binding in rat assessed as compound recovery at 5 uM", "assay_type": "ADME, cell-free", "details": "read-out: Drug recovery", "in_short": "as §2"}, "[7]": {"assay": "Drug metabolism in PBS buffer assessed as dealkylation of parent compound causing metabolite formation at 100 uM in presence of palladium resin", "assay_type": "ADME", "in_short": "as §1"}, "[8]": {"assay": "AUC (0 to t) in male Wistar Han rat at 1 mg/kg, iv administered as single dose measured upto 24 hrs", "assay_type": "ADME, organism-based", "design": "dose 1 mg/kg, time < 24 hrs, route iv", "details": "in vivo", "in_short": "(§3)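 Male jugular-vein-cannulated Wistar Han rats, 263–319 g, single dose. IV: 1 mg/kg as 2 mL/kg of 0.5 mg/mL in 5% DMSO/95% HPCD (20% w/v), not fasted. PO: 10 mg/kg as 5 mL/kg of 2 mg/mL suspension in 5% DMSO/95% tween 80/HPCD vehicle, fasted overnight. Serial cannula blood sampling 0.083/0.25–24 h (n = 3/route); parent quantified by QToF against calibration curve.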"}, "[9]": {"assay": "AUC (0 to infinity) in male Wistar Han rat at 1 mg/kg, iv administered as single dose measured upto 24 hrs", "assay_type": "ADME, organism-based", "design": "time < 24 hrs, dose 1 mg/kg, route iv", "details": "in vivo", "in_short": "as §3"}, "[10]": {"assay": "AUC (0 to t) in male Wistar Han rat at 10 mg/kg, po administered as single dose measured upto 24 hrs", "assay_type": "ADME, organism-based", "design": "time < 24 hrs, dose 10 mg/kg, route po", "details": "in vivo", "in_short": "as §3"}, "[11]": {"assay": "Mean residence time in male Wistar Han rat at 1 mg/kg, iv administered as single dose measured upto 24 hrs", "assay_type": "ADME, organism-based", "details": "in vivo", "in_short": "as §3"}, "[12]": {"assay": "Cmax in male Wistar Han rat at 1000 mg/kg, po administered as single dose measured upto 24 hrs", "assay_type": "ADME, organism-based", "design": "time < 24 hrs, dose 1000 mg/kg, route po", "details": "in vivo", "in_short": "(§4)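 Single oral dose 1000 mg/kg in male and female rats, dosing volume 10 mL/kg (n = 6); animals observed 14 days with clinical checks, functional/neurobehavioral tests and body weight, necropsy on d15; exposure parameters from the toxicokinetic arm of this study.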"}, "[13]": {"assay": "AUC (0 to t) in male Wistar Han rat at 1000 mg/kg, po administered as single dose measured upto 24 hrs", "assay_type": "ADME, organism-based", "design": "dose 1000 mg/kg, time < 24 hrs, route po", "details": "in vivo", "in_short": "as §4"}, "[14]": {"assay": "AUC (0 to infinity) in maleWistar Han rat at 1000 mg/kg, po administered as single dose measured upto 24 hrs", "assay_type": "ADME, organism-based", "design": "time < 24 hrs, dose 1000 mg/kg, route po", "details": "male, Wistar Han, in vivo", "in_short": "as §4"}, "[15]": {"assay": "AUC (0 to infinity) in female Wistar Han rat at 1000 mg/kg, po administered as single dose measured upto 24 hrs", "assay_type": "ADME, organism-based", "design": "time < 24 hrs, dose 1000 mg/kg, route po", "details": "in vivo", "in_short": "as §4"}, "[16]": {"assay": "Mean residence time in male Wistar Han rat at 1000 mg/kg, po administered as single dose measured upto 24 hrs", "assay_type": "ADME, organism-based", "details": "in vivo", "in_short": "as §4"}, "[17]": {"assay": "Toxicity in female Wistar Han rat assessed as change in body weight at 1000 mg/kg, po administered as single dose measured over 14 days", "assay_type": "organism-based", "details": "in vivo, 336 h, time > 14 day", "in_short": "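Single oral dose of 1000 mg/kg at 10 mL/kg to male and female rats (n = 6), then 14 d observation. Morbidity and mortality checked twice daily. Clinical signs recorded predose, twice on dosing day, then daily. FOB on d1, d7 or d14. Body weight on d1, 2, 5, 8, 11 and 14. Gross necropsy on d15.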"}, "[18]": {"assay": "Drug metabolism in BALB/c mouse bearing HCT-116 tumor assessed as release of 5-FU in plasma at 75 to 150 mg/kg, po administered for 7 days", "assay_type": "ADME, organism-based", "details": "in vivo, 168 h, dose 75-150 mg/kg, time 7 day", "in_short": "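Same HCT116-bearing BALB/c nude mice with intratumoral Pd resins and 7-day oral dosing at 75 or 150 mg/kg; blood collected by microsampling on day 7, 2 h after administration, plasma frozen at –20 °C for analysis.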"}, "[19]": {"assay": "Drug distribution in brain of BALB/c mouse xenografted with human HCT-116 cells at 75 to 150 mg/kg, po administered for 7 days", "assay_type": "ADME, organism-based", "details": "in vivo, 168 h, dose 75-150 mg/kg, time 7 day"}, "[20]": {"assay": "Toxicity in female Wistar Han rat assessed as abnormal morphological changes in organs at 1000 mg/kg, po administered as single dose measured after 15 days", "assay_type": "organism-based", "details": "in vivo, 360 h, time 15 day", "in_short": "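Single oral dose of 1000 mg/kg in 10 mL/kg to male and female rats (n = 6), then 14 days of observation. Mortality and morbidity checked twice daily, with clinical observations and functional/neurobehavioral tests. Body weight recorded d1, d2, d5, d8, d11 and d14. Gross necropsy on d15.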"}}, "data": [{"smiles": "C#CCOc1ncc(F)c(OCC#C)n1", "values": [{"measurement": "Drug metabolism", "setting": "[1]", "value": "Metabolite_Notdetected"}, {"measurement": "Retention_time", "setting": "[2]", "value": 0.78, "unit": "min"}, {"measurement": "EC50", "setting": "HCT-116", "value": "> 100", "unit": "µM"}, {"measurement": "recovery at 2 h, 10 µM", "setting": "[3]", "value": 79.2, "unit": "%"}, {"measurement": "fraction unbound at 5 µM", "setting": "[4]", "value": 0.161}, {"measurement": "recovery at 5 µM", "setting": "[5]", "value": 95.7, "unit": "%"}, {"measurement": "recovery at 5 µM", "setting": "[6]", "value": 94.8, "unit": "%"}, {"measurement": "Drug metabolism", "setting": "[7]", "value": "Metabolite_Detected"}, {"measurement": "AUC(0-t) at 24 h", "setting": "[8]", "value": 0.324, "unit": "µg·h/mL"}, {"measurement": "AUC(0-inf)", "setting": "[9]", "value": 0.33, "unit": "µg·h/mL"}, {"measurement": "AUC(0-t) at 24 h", "setting": "[10]", "value": 6.08, "unit": "µg·h/mL"}, {"measurement": "MRT", "setting": "[11]", "value": 0.569, "unit": "h"}, {"measurement": "Cmax", "setting": "[12]", "value": 84.7, "unit": "µg/mL"}, {"measurement": "AUC(0-t) at 24 h", "setting": "[13]", "value": 1590, "unit": "µg·h/mL"}, {"measurement": "AUC(0-inf)", "setting": "[14]", "value": 2610, "unit": "µg·h/mL"}, {"measurement": "AUC(0-inf)", "setting": "[15]", "value": 1470, "unit": "µg·h/mL"}, {"measurement": "MRT", "setting": "[16]", "value": 9.7, "unit": "h"}, {"measurement": "Activity", "setting": "[17]", "value": "Non-Toxic"}, {"measurement": "Drug metabolism", "setting": "[18]", "value": "Metabolite_Detected"}, {"measurement": "Drug uptake", "setting": "[19]", "value": "Active"}, {"measurement": "Activity", "setting": "[20]", "value": "Non-Toxic"}]}]}
